Measurements from ChEMBL document CHEMBL2429801, “3-Ylidenephthalides as a new class of transient receptor potential channel TRPA1 and TRPM8 modulators” (Bioorg Med Chem Lett, 2013).

Key:
[1] = biological target: T1, Transient receptor potential cation channel subfamily M member 8 (Rattus norvegicus, UniProt Q8R455); test: Antagonist activity at rat recombinant TRPM8 overexpressed in HEK293 cells assessed as inhibition of menthol-induced intracellular calcium influx preincubated for 5 mins followed by menthol challenge by Fluo-4-AM dye-based spectrofluorimetric analysis; format: cell-based
[2] = biological target: T1, Transient receptor potential cation channel subfamily M member 8; test: Antagonist activity at rat recombinant TRPM8 overexpressed in HEK293 cells assessed as inhibition of icilin-induced intracellular calcium influx preincubated for 5 mins followed by icilin challenge by Fluo-4-AM dye-based spectrofluorimetric analysis; format: cell-based
[3] = biological target: Transient receptor potential cation channel subfamily M member 8 (Rattus norvegicus) (UniProt Q8R455); test: Agonist activity at rat recombinant TRPM8 overexpressed in HEK293 cells assessed as induction of intracellular calcium influx by Fluo-4-AM dye-based spectrofluorimetric analysis relative to ionomycin; format: cell-based; parameters: concentration or dose not given beside the values
[4] = biological target: T2, Transient receptor potential cation channel subfamily A member 1 (Rattus norvegicus, UniProt Q6RI86); test: Antagonist activity at rat recombinant TRPA1 overexpressed in HEK293 cells assessed as inhibition of allyl isothiocyanate-induced intracellular calcium influx preincubated for 5 mins followed by allyl isothiocyanate challenge by Fluo-4-AM dye-based spectrofluorimetric analysis; format: cell-based
How it was run: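 Test compounds were preincubated for 5 min in the cuvette with Fluo-4-loaded rat TRPA1-HEK293 cells in Tyrode's buffer, followed by 100 µM AITC challenge.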

[5] = biological target: T2, Transient receptor potential cation channel subfamily A member 1; test: Agonist activity at rat recombinant TRPA1 overexpressed in HEK293 cells assessed as induction of intracellular calcium influx by Fluo-4-AM dye-based spectrofluorimetric analysis; format: cell-based
[6] = biological target: Transient receptor potential cation channel subfamily A member 1 (Rattus norvegicus) (UniProt Q6RI86); test: Agonist activity at rat recombinant TRPA1 overexpressed in HEK293 cells assessed as induction of intracellular calcium influx by Fluo-4-AM dye-based spectrofluorimetric analysis relative to allyl isothiocyanate; format: cell-based
[7] = biological target: T1, Transient receptor potential cation channel subfamily M member 8; test: Agonist activity at rat recombinant TRPM8 overexpressed in HEK293 cells assessed as induction of intracellular calcium influx by Fluo-4-AM dye-based spectrofluorimetric analysis; format: cell-based
[8] = biological target: T3, Transient receptor potential cation channel subfamily A member 1 (Homo sapiens, UniProt O75762); test: Agonist activity at TRPA1 (unknown origin)
[9] = biological target: T3, Transient receptor potential cation channel subfamily A member 1; test: Antagonist activity at TRPA1 (unknown origin) assessed as inhibition of mustard oil-activated […]
How it was run: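 Rat TRPA1 stably expressed in HEK293 cells grown in EMEM with 10% FBS. Cells were loaded with Fluo-4-AM (4 µM) for 1 h at room temperature, then suspended in Tyrode's buffer pH 7.4. Compound was added 5 min before 100 µM allyl isothiocyanate. Ca2+ fluorescence (ex 488/em 516 nm) was read at 25 °C, with the agonist-alone response set as 100%.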

T1 sequence (Q8R455 whole entry): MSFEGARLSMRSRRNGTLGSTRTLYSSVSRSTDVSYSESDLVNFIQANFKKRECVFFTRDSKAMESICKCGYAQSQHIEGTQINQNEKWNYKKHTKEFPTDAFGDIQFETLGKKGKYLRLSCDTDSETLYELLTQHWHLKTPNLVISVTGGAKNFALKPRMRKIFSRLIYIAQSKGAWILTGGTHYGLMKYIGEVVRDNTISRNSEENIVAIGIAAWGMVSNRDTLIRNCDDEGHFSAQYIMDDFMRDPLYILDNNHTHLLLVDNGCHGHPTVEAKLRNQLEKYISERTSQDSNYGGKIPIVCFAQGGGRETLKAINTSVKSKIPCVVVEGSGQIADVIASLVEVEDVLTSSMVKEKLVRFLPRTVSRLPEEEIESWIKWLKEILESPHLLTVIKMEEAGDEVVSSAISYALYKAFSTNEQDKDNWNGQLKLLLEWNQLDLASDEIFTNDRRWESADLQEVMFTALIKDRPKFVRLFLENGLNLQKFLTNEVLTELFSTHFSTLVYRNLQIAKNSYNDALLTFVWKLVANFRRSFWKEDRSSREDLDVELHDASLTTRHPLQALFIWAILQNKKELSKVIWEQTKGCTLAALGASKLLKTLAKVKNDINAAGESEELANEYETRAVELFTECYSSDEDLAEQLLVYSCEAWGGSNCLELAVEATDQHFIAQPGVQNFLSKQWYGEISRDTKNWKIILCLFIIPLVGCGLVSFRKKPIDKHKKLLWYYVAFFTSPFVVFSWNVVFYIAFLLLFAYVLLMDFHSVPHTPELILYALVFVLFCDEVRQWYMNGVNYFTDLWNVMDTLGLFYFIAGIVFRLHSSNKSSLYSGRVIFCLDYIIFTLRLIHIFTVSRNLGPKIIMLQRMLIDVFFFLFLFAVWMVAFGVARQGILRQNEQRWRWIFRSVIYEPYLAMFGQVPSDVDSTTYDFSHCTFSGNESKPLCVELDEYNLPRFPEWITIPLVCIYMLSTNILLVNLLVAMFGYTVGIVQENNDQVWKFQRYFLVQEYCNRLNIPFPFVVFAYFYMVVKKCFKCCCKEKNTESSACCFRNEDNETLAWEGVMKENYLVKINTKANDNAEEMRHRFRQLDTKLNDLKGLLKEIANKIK
Sequence of Transient receptor potential cation channel subfamily M member 8 (Rattus norvegicus) (Q8R455 whole entry, looked up): as the sequence (Q8R455 whole entry) above
T2 sequence (Q6RI86 whole entry): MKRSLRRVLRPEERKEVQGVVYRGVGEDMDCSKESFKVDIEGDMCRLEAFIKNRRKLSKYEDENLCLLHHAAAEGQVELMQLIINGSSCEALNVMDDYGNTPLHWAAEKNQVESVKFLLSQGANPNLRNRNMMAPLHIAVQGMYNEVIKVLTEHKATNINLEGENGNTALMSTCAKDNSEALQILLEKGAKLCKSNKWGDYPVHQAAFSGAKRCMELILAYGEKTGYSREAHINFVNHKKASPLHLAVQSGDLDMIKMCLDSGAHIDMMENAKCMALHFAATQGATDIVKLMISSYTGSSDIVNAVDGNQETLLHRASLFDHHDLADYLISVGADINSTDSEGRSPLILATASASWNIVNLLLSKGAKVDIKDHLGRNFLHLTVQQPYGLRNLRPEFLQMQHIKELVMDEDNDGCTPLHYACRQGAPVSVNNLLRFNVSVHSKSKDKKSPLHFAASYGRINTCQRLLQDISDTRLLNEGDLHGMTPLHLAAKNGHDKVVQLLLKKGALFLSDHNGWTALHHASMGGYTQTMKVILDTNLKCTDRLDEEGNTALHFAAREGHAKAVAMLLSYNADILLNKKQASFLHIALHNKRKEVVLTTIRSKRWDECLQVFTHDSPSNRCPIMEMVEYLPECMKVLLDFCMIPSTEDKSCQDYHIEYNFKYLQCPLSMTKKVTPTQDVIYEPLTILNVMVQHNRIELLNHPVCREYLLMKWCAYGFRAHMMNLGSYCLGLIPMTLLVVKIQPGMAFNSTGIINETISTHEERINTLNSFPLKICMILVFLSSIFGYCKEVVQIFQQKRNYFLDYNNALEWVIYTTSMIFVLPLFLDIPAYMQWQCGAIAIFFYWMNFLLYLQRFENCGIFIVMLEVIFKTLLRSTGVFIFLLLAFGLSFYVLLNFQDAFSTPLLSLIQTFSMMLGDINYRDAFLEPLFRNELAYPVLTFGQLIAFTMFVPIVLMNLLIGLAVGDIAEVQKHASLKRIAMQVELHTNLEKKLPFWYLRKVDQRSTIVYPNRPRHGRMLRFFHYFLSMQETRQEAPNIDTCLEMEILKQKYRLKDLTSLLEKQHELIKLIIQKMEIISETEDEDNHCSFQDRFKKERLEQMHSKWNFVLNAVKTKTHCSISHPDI
Sequence of Transient receptor potential cation channel subfamily A member 1 (Rattus norvegicus) (Q6RI86 whole entry): as above
T3 sequence (O75762 whole entry): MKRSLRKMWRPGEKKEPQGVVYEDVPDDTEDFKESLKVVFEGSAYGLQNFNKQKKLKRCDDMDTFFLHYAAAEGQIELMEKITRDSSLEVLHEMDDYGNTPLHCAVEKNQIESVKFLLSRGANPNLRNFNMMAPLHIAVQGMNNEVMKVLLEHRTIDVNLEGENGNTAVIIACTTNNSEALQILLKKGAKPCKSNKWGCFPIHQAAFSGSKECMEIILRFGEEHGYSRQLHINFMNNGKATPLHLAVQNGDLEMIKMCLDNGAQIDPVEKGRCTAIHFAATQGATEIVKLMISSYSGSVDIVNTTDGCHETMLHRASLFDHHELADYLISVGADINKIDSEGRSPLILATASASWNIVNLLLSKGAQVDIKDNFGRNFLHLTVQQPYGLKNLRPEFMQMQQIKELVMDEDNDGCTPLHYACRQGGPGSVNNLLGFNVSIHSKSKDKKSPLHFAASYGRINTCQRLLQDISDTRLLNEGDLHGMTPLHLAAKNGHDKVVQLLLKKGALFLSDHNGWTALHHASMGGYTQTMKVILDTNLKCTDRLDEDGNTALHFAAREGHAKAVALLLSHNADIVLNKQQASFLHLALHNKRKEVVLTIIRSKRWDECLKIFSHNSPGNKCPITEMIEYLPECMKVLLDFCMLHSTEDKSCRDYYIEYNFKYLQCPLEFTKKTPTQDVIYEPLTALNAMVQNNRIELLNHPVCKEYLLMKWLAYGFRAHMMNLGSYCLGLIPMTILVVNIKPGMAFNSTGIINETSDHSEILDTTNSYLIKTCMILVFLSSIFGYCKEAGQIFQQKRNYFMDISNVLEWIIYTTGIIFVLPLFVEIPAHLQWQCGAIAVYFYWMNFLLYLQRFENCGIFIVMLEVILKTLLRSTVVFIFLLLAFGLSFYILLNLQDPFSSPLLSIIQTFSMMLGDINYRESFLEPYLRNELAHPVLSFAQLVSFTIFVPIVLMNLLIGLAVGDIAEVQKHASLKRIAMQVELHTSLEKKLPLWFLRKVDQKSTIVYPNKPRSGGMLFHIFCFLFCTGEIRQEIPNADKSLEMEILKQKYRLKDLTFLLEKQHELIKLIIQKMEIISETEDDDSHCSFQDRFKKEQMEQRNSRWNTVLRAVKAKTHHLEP

Row | Compound | IC50 [1] [µM] | IC50 [2] [µM] | Efficacy [3] [%] | IC50 [4] [µM] | EC50 [5] [µM] | Efficacy [6] [%] | EC50 [7] [µM] | EC50 [8] [µM] | IC50 [9] [µM]
1 | O=C1O/C(=C\c2ccccc2)c2ccccc21 | 10.2 | 8.3 | < 10 | 2.9 | 3 | 93.6 | – | – | –
2 | C=C1OC(=O)c2c(C)cc(C)cc21 | 128 | 90.1 | < 10 | 34 | 17.2 | 85.1 | – | – | –
3 | O=C1O/C(=C\c2ccc(Cl)cc2)c2ccccc21 | 48.1 | 14.9 | < 10 | 1.5 | 2 | 112 | – | – | –
4 | C/C=C1\OC(=O)c2ccc(OC)cc21 | > 200 | 161 | < 10 | > 100 | 21.7 | 24.6 | – | – | –
5 | CCC/C=C1\OC(=O)c2ccccc21 | – | – | < 10 | – | – | < 10 | – | – | –
6 | COc1ccc(/C=C2\OC(=O)c3ccccc32)cc1 | 11.3 | 3.4 | 12.9 | 2.2 | 1.3 | 65.1 | 1.8 | – | –
7 | CCC/C=C1\OC(=O)c2ccccc21 [Z-butylidenephthalide] | 153 | 141 | – | 44.5 | – | – | – | – | –
8 | CCC/C=C1\OC(=O)C2=C1CCC=C2 [LIGUSTILIDE] | – | – | – | – | – | – | – | 44 | –
9 | CC/C=C1\OC(=O)c2c(C)cc(C)cc21 | 12.1 | 7.7 | < 10 | 36.3 | 15.8 | 43.7 | – | – | –
10 | C=C1OC(=O)c2cc(F)ccc21 | > 200 | > 200 | < 10 | > 100 | 32.2 | 10.2 | – | – | –
11 | Cc1ccc(/C=C2\OC(=O)c3ccccc32)cc1 | 25.1 | 7.2 | < 10 | 2.4 | 4.3 | 126 | – | – | –
12 | CCC/C=C1\OC(=O)c2ccccc21 (mixture of isomers) [Z-butylidenephthalide] | – | – | – | – | – | – | – | – | 23
13 | Cc1cc(C)c2c(c1)/C(=C/c1ccccc1)OC2=O | 1.9 | 1 | < 10 | 0.8 | 1.1 | 117 | – | – | –
